The source made the active and inactive calls. The calls are words filed in the database; no cut-off is given here.
Columns and labels:
[1] = molecular target: Mitogen-activated protein kinase 14 (Mus musculus) (UniProt P47811)
[2] = molecular target: Mitogen-activated protein kinase 14 (Mus musculus, UniProt P47811); assay: Kd value and murine Mitogen-activated protein kinase p38 alpha complex was calculated
[3] = Tested for plasma level after 90 min of 30 mg/kg dose administered in mice; type: ADME, organism-based; design: dose 30 mg/kg; settings: mouse, read-out: Activity
In short: (§1)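 Plasma compound concentration (ng/mL) measured 90 min after oral dosing in LPS-stimulated mice at 10 or 30 mg/kg.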

[4] = molecular target: T1, Tumor necrosis factor (Homo sapiens, UniProt P01375); assay: Tested for inhibition of Tumor necrosis factor, alpha in THP cells; type: functional, cell-based
T1 sequence (P01375 whole entry): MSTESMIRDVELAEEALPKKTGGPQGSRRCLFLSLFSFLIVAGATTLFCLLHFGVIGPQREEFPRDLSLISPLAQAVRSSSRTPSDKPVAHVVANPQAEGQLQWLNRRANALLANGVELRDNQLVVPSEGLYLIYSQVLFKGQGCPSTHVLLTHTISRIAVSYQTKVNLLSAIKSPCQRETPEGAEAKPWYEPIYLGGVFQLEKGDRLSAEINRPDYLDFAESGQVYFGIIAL
In short: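 THP-1 cells preincubated with or without compound 30 min at 37 °C, 5% CO2, then stimulated with LPS (1 μg/mL final) for a further 18–24 h. Human TNF-α in supernatant measured by ELISA.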

[5] = molecular target: Tumor necrosis factor (Mus musculus) (UniProt P06804); assay: Tested for inhibition of Tumor necrosis factor, alpha in LPS-stimulated mice at a dose of 30 mg/kg
Tumor necrosis factor (Mus musculus), sequence (P06804 whole entry, looked up): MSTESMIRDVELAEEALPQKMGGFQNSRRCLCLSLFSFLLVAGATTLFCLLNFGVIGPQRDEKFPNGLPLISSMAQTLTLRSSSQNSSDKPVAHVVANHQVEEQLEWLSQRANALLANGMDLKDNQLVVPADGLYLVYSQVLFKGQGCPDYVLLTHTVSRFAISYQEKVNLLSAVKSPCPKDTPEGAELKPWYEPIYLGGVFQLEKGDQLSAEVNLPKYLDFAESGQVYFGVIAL

[6] = molecular target: T1, Tumor necrosis factor; assay: Tested for inhibition of Tumor necrosis factor, alpha in human whole blood; type: functional, tissue-based
In short: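 Freshly drawn heparinized human whole blood mixed with compound serially diluted in human type AB serum, held 30 min at 37 °C, then stimulated ex vivo with E. coli LPS 0111:B4 (50 ng/mL final). Incubation 5 h at 37 °C. Plasma TNF-α quantified by ELISA, DELFIA or electrochemiluminescence against an on-plate standard curve. Duplicate 11-point curves fitted to a 4-parameter logistic. EC50 is the geometric mean over at least three donors.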

[7] = Tested for plasma level after 90 min of 10 mg/kg dose administered in mice; type: ADME, organism-based; design: dose 10 mg/kg; settings: mouse, read-out: Activity
In short: as §1

[8] = Partition coefficient (logP); type: physicochemical; settings: octanol/water
[9] = molecular target: Tumor necrosis factor (Mus musculus) (UniProt P06804); assay: Tested for inhibition of Tumor necrosis factor, alpha in LPS-stimulated mice at a dose of 10 mg/kg; settings: at 10 mg/kg
[10] = molecular target: Tumor necrosis factor (Mus musculus) (UniProt P06804); assay: Tested for inhibition of Tumor necrosis factor, alpha in LPS-stimulated mice at a dose of 10 mg/kg; Not statistically significant.; settings: at 10 mg/kg
[11] = tested on: Mus musculus; assay: Tested for plasma level after 90 min of 10 mg/kg dose administered in mice; Not detected.; type: ADME, organism-based; design: dose 10 mg/kg; settings: in vivo, 1.5 h
In short: as §1

Mitogen-activated protein kinase 14, sequence (P47811 whole entry): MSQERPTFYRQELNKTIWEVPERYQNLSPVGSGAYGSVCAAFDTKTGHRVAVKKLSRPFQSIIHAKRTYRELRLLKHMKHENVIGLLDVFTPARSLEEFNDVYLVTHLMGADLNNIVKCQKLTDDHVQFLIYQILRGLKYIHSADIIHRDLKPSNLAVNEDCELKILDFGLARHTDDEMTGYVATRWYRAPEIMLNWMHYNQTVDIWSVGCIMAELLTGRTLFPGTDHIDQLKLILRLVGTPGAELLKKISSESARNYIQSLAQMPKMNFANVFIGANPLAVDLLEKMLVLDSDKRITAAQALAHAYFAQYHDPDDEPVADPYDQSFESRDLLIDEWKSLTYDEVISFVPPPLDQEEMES
Mitogen-activated protein kinase 14 (Mus musculus), sequence (P47811 whole entry): as above

Structure (SMILES)	Tm [1] [°C]	Kd [2] [nM]	concentration at 1.5 h [3] [ng/mL]	concentration at 1.5 h [7] [ng/mL]	logP [8]	Activity [11]	EC50 [4] [nM]	inhibition [5] [%]	EC50 [6] [nM]	inhibition [9] [%]	inhibition [10]
CC1(c2cc(NC(=O)Nc3ccc(OCCN4CCOCC4)c4ccccc34)n(-c3ccccc3)n2)CCCCC1	58.1	1.9	–	–	–	–	–	–	–	–	–
Cc1ccc(-n2nc(C(C)(C)C)cc2NC(=O)Nc2ccc(OCCN3CCOCC3)c3ccccc23)cn1	61.3	0.18	54000	13000	3.6	–	19	87	530	86	–
Cc1ccc(-n2nc(C(C)(C)C)cc2NC(=O)Nc2ccc(OCCc3ccncc3)c3ccccc23)cc1	62.4	0.1	30000	–	–	–	20	88	820	–	–
CC(C)(C)c1cc(NC(=O)Nc2ccc(OCCN3CCOCC3)c3ccccc23)n(-c2cccc(N)c2)n1	60.9	0.23	–	1400	–	–	11	–	1600	–	inactive
CC(C)(C)c1cc(NC(=O)Nc2ccc(OCCN3CCOCC3)c3ccccc23)n(-c2ccc(N)cc2)n1	61.4	0.16	–	–	–	Not Active	9	–	440	–	inactive
CC(C)(C)c1cc(NC(=O)Nc2ccc(OCCN3CCOCC3)c3ccccc23)n(C2CCCCC2)n1	54.8	23	–	–	–	–	–	–	–	–	–
CC(=O)Nc1cccc(-n2nc(C(C)(C)C)cc2NC(=O)Nc2ccc(OCCN3CCOCC3)c3ccccc23)c1	55.9	9.9	–	–	–	–	–	–	–	–	–
CC(C)c1cc(NC(=O)Nc2ccc(OCCN3CCOCC3)c3ccccc23)n(-c2ccccc2)n1	56.6	3.4	–	–	–	–	–	–	–	–	–
Cn1nc(C(C)(C)C)cc1NC(=O)Nc1ccc(OCCN2CCOCC2)c2ccccc12	54.5	26	–	–	–	–	–	–	–	–	–
CC(C)(C)c1cc(NC(=O)Nc2ccc(OCCN3CCOCC3)c3ccccc23)n(Cc2ccccc2)n1	53.4	64	–	–	–	–	–	–	–	–	–
Cc1ccc(-n2nc(C(C)(C)C)cc2NC(=O)Nc2ccc(OCCc3cccnc3)c3ccccc23)cc1	59.8	0.52	–	–	–	–	–	–	–	–	–
O=C(Nc1ccc(OCCN2CCOCC2)c2ccccc12)Nc1ccnn1-c1ccccc1	49.1	2400	–	–	–	–	–	–	–	–	–
CC(C)(C)c1cc(NC(=O)Nc2ccc(OCCN3CCOCC3)c3ccccc23)n(-c2ccccc2)n1	61	0.23	38000	5400	–	–	9	81	3400	57	–
COc1ccc(CCOc2ccc(NC(=O)Nc3cc(C(C)(C)C)nn3-c3ccc(C)cc3)c3ccccc23)cc1OC	57.3	3.5	–	–	–	–	–	–	–	–	–
COc1ccc(-n2nc(C(C)(C)C)cc2NC(=O)Nc2ccc(OCCN3CCOCC3)c3ccccc23)cn1	59.1	0.87	80000	–	–	–	42	40	> 10000	–	–
Cc1ccc(-n2nc(C(C)(C)CO)cc2NC(=O)Nc2ccc(OCCN3CCOCC3)c3ccccc23)cc1	53	56	–	–	–	–	–	–	–	–	–
CC(=O)Nc1ccc(-n2nc(C(C)(C)C)cc2NC(=O)Nc2ccc(OCCN3CCOCC3)c3ccccc23)cc1	53.4	64	–	–	–	–	–	–	–	–	–

Further lines, with some results ahead:

Tm [1] [°C]	Kd [2] [nM]	concentration at 1.5 h [3] [ng/mL]	concentration at 1.5 h [7] [ng/mL]	logP [8]	Activity [11]	Structure (SMILES)	EC50 [4] [nM]	inhibition [5] [%]	EC50 [6] [nM]	inhibition [9] [%]	inhibition [10]
55.5	11	–	–	–	–	CCOc1ccc(NC(=O)Nc2cc(C(C)(C)C)nn2-c2ccc(C)cc2)c2ccccc12	–	–	–	–	–
62.4	0.074	7000	–	–	–	Cc1ccc(-n2nc(C(C)(C)C)cc2NC(=O)Nc2ccc(OCCn3ccnc3)c3ccccc23)cc1	36	81	1100	–	–
58.4	1.5	–	–	–	–	Cc1ccc(-n2nc(C(C)(C)C)cc2NC(=O)Nc2ccc(OCCN3C[C@@H](C)O[C@@H](C)C3)c3ccccc23)cc1	–	–	–	–	–
55.4	14	–	–	–	–	Cc1ccc(-n2nc(C(C)(C)C)cc2NC(=O)Nc2ccc(OCCN3CCCCC3)c3ccccc23)cc1	–	–	–	–	–
63.5	–	75000	30000	4.6	–	Cc1ccc(-n2nc(C(C)(C)C)cc2NC(=O)Nc2ccc(OCCN3CCOCC3)c3ccccc23)cc1 [DORAMAPIMOD]	18	84	780	63	–
56.6	5.9	–	–	–	–	Cc1ccc(-n2nc(C(C)(C)C)cc2NC(=O)Nc2ccc(OCCN3CCSCC3)c3ccccc23)cc1	–	–	–	–	–
62.1	0.096	25000	4200	–	–	Cc1ccc(-n2nc(C(C)(C)C)cc2NC(=O)Nc2ccc(OCCN3C[C@H](C)O[C@@H](C)C3)c3ccccc23)cc1	16	50	770	–	inactive
55.6	12	–	–	–	–	Cc1ccc(-n2nc(C(C)(C)C)cc2NC(=O)Nc2ccc(OCCN3CCNCC3)c3ccccc23)cc1	–	–	–	–	–
60.2	0.4	62800	–	–	–	Cc1ccc(-n2nc(C(C)(C)C)cc2NC(=O)Nc2ccc(OCCN3CC[S+]([O-])CC3)c3ccccc23)cc1	50	84	1300	–	–

Reference: ChEMBL document CHEMBL1145135, “Structure-activity relationships of the p38alpha MAP kinase inhibitor 1-(5-tert-butyl-2-p-tolyl-2H-pyrazol-3-yl)-3-[4-(2-morpholin-4-yl-ethoxy)naph- thalen-1-yl]urea (BIRB 796)” (J Med Chem, 2003)
